{
  "source": "ChEMBL document CHEMBL5724801",
  "about": "“EUbOPEN Chemogenomics Library - Multiplex” (2024)",
  "key": {"[1]": {"tested_on": "HEK-293T", "test": "Multiplex assay against HEK293T", "assay_type": "toxicity, cell-based", "conditions": "human", "in_short": "(§1)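 With compound added, live cells were imaged on a CQ1 microscope at 37°C and 5% CO2; staining with Hoechst33342, BioTracker Green Microtubule Cytoskeleton Dye, MitoTracker Red and Annexin V Alexa Fluor 680 had been done at seeding. The CellPathfinder machine-learning gating scheme split cells into Hoechst high-intensity objects or normal cells, normal cells into healthy, pyknosed or fragmented nuclei, and pyknosed cells into mitotic or apoptotic. The tubulin, mitochondrial-mass and membrane-permeability phenotypes are per cents of healthy-nucleus cells.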"}, "[2]": {"tested_on": "U2OS", "test": "Multiplex assay against U2OS", "assay_type": "toxicity, cell-based", "conditions": "human", "in_short": "as §1"}, "[3]": {"conditions": "24 h, 10 µM, compound concentration 10 uM"}, "[4]": {"conditions": "48 h, 1 µM, compound concentration 1 uM"}, "[5]": {"conditions": "48 h, 10 µM, compound concentration 10 uM"}, "[6]": {"conditions": "12 h, 1 µM, compound concentration 1 uM"}, "[7]": {"conditions": "12 h, 10 µM, compound concentration 10 uM"}, "[8]": {"conditions": "24 h, 1 µM, compound concentration 1 uM"}},
  "note": "“And” between values parts separate entries of the source, which are not always exact repeats. Equal entries are not always repeated.",
  "data": [
    {"smiles": "CCOc1c2c(c(OCC)c3ncccc13)CN(c1ccc(CS(=O)(=O)NC(=O)Cc3ccccc3OC)cc1C)C2=O", "values": [
      {"measurement": "Population Apoptotic (%)", "setting": "[1]; [3]", "value": "18% and 32%"},
      {"measurement": "Population Fragmented Nuclei (%)", "setting": "[1]; [3]", "value": "10% and 8%"},
      {"measurement": "Population Healthy Nuclei (%)", "setting": "[1]; [3]", "value": "75% and 82%"},
      {"measurement": "Population Hoechst High Intensity Objects (%)", "setting": "[1]; [3]", "value": "4% and 8%"},
      {"measurement": "Population Membrane Permeable-Phenotype (%)", "setting": "[1]; [3]", "value": "0% and 1%"},
      {"measurement": "Population Mitochondria Different-Phenotype (%)", "setting": "[1]; [3]", "value": "36% and 49%"},
      {"measurement": "Population Mitotic Cells (%)", "setting": "[1]; [3]", "value": "81% and 67%"},
      {"measurement": "Population Normal (%)", "setting": "[1]; [3]", "value": "95% and 91%"},
      {"measurement": "Population Pyknosed Nuclei (%)", "setting": "[1]; [3]", "value": "14% and 9%"},
      {"measurement": "Population Tubulin-Different-Phenotype (%)", "setting": "[1]; [3]", "value": "28% and 17%"},
      {"measurement": "Total Cell Count", "setting": "[1]; [3]", "value": "446 and 481"},
      {"measurement": "Population Apoptotic (%)", "setting": "[1]; [4]", "value": "29% and 33%"},
      {"measurement": "Population Fragmented Nuclei (%)", "setting": "[1]; [4]", "value": "13% and 11%"},
      {"measurement": "Population Healthy Nuclei (%)", "setting": "[1]; [4]", "value": "79% and 83%"},
      {"measurement": "Population Hoechst High Intensity Objects (%)", "setting": "[1]; [4]", "value": "3% and 1%"},
      {"measurement": "Population Membrane Permeable-Phenotype (%)", "setting": "[1]; [4]", "value": 0, "unit": "%"},
      {"measurement": "Population Mitochondria Different-Phenotype (%)", "setting": "[1]; [4]", "value": "20% and 14%"},
      {"measurement": "Population Mitotic Cells (%)", "setting": "[1]; [4]", "value": "70% and 66%"},
      {"measurement": "Population Normal (%)", "setting": "[1]; [4]", "value": "96% and 98%"},
      {"measurement": "Population Pyknosed Nuclei (%)", "setting": "[1]; [4]", "value": "6% and 5%"},
      {"measurement": "Population Tubulin-Different-Phenotype (%)", "setting": "[1]; [4]", "value": "13% and 7%"},
      {"measurement": "Total Cell Count", "setting": "[1]; [4]", "value": "822 and 770"},
      {"measurement": "Population Apoptotic (%)", "setting": "[1]; [5]", "value": "41% and 33%"},
      {"measurement": "Population Fragmented Nuclei (%)", "setting": "[1]; [5]", "value": "13% and 12%"},
      {"measurement": "Population Healthy Nuclei (%)", "setting": "[1]; [5]", "value": "78% and 81%"},
      {"measurement": "Population Hoechst High Intensity Objects (%)", "setting": "[1]; [5]", "value": "4% and 3%"},
      {"measurement": "Population Membrane Permeable-Phenotype (%)", "setting": "[1]; [5]", "value": "1% and 0%"},
      {"measurement": "Population Mitochondria Different-Phenotype (%)", "setting": "[1]; [5]", "value": "32% and 22%"},
      {"measurement": "Population Mitotic Cells (%)", "setting": "[1]; [5]", "value": "58% and 66%"},
      {"measurement": "Population Normal (%)", "setting": "[1]; [5]", "value": "95% and 96%"},
      {"measurement": "Population Pyknosed Nuclei (%)", "setting": "[1]; [5]", "value": "8% and 6%"},
      {"measurement": "Population Tubulin-Different-Phenotype (%)", "setting": "[1]; [5]", "value": "16% and 11%"},
      {"measurement": "Total Cell Count", "setting": "[1]; [5]", "value": "631 and 724"},
      {"measurement": "Population Apoptotic (%)", "setting": "[2]; [6]", "value": "64% and 100%"},
      {"measurement": "Population Fragmented Nuclei (%)", "setting": "[2]; [6]", "value": "22% and 13%"},
      {"measurement": "Population Healthy Nuclei (%)", "setting": "[2]; [6]", "value": "70% and 82%"},
      {"measurement": "Population Hoechst High Intensity Objects (%)", "setting": "[2]; [6]", "value": "2% and 1%"},
      {"measurement": "Population Membrane Permeable-Phenotype (%)", "setting": "[2]; [6]", "value": "7% and 9%"},
      {"measurement": "Population Mitochondria Different-Phenotype (%)", "setting": "[2]; [6]", "value": 3, "unit": "%"},
      {"measurement": "Population Normal (%)", "setting": "[2]; [6]", "value": "97% and 98%"},
      {"measurement": "Population Pyknosed Nuclei (%)", "setting": "[2]; [6]", "value": "7% and 4%"},
      {"measurement": "Population Tubulin-Different-Phenotype (%)", "setting": "[2]; [6]", "value": "2% and 6%"},
      {"measurement": "Total Cell Count", "setting": "[2]; [6]", "value": "189 and 93"},
      {"measurement": "Population Apoptotic (%)", "setting": "[2]; [7]", "value": "81% and 80%"},
      {"measurement": "Population Fragmented Nuclei (%)", "setting": "[2]; [7]", "value": "30% and 21%"},
      {"measurement": "Population Healthy Nuclei (%)", "setting": "[2]; [7]", "value": "63% and 75%"},
      {"measurement": "Population Hoechst High Intensity Objects (%)", "setting": "[2]; [7]", "value": 2, "unit": "%"},
      {"measurement": "Population Membrane Permeable-Phenotype (%)", "setting": "[2]; [7]", "value": "5% and 8%"},
      {"measurement": "Population Mitochondria Different-Phenotype (%)", "setting": "[2]; [7]", "value": "3% and 6%"},
      {"measurement": "Population Mitotic Cells (%)", "setting": "[2]; [7]", "value": "18% and 20%"},
      {"measurement": "Population Normal (%)", "setting": "[2]; [7]", "value": 97, "unit": "%"},
      {"measurement": "Population Pyknosed Nuclei (%)", "setting": "[2]; [7]", "value": "6% and 3%"},
      {"measurement": "Population Tubulin-Different-Phenotype (%)", "setting": "[2]; [7]", "value": "2% and 3%"},
      {"measurement": "Total Cell Count", "setting": "[2]; [7]", "value": "248 and 136"},
      {"measurement": "Population Apoptotic (%)", "setting": "[2]; [8]", "value": "80% and 100%"},
      {"measurement": "Population Fragmented Nuclei (%)", "setting": "[2]; [8]", "value": "21% and 19%"},
      {"measurement": "Population Healthy Nuclei (%)", "setting": "[2]; [8]", "value": "71% and 76%"},
      {"measurement": "Population Hoechst High Intensity Objects (%)", "setting": "[2]; [8]", "value": "3% and 1%"},
      {"measurement": "Population Membrane Permeable-Phenotype (%)", "setting": "[2]; [8]", "value": "4% and 7%"},
      {"measurement": "Population Mitochondria Different-Phenotype (%)", "setting": "[2]; [8]", "value": "0% and 4%"},
      {"measurement": "Population Mitotic Cells (%)", "setting": "[2]; [8]", "value": "20% and 0%"},
      {"measurement": "Population Normal (%)", "setting": "[2]; [8]", "value": "96% and 98%"},
      {"measurement": "Population Pyknosed Nuclei (%)", "setting": "[2]; [8]", "value": "6% and 4%"},
      {"measurement": "Population Tubulin-Different-Phenotype (%)", "setting": "[2]; [8]", "value": "1% and 4%"},
      {"measurement": "Total Cell Count", "setting": "[2]; [8]", "value": "235 and 125"},
      {"measurement": "Population Apoptotic (%)", "setting": "[2]; [3]", "value": "76% and 100%"},
      {"measurement": "Population Fragmented Nuclei (%)", "setting": "[2]; [3]", "value": "27% and 17%"},
      {"measurement": "Population Healthy Nuclei (%)", "setting": "[2]; [3]", "value": "61% and 76%"},
      {"measurement": "Population Hoechst High Intensity Objects (%)", "setting": "[2]; [3]", "value": "3% and 0%"},
      {"measurement": "Population Membrane Permeable-Phenotype (%)", "setting": "[2]; [3]", "value": 6, "unit": "%"},
      {"measurement": "Population Mitochondria Different-Phenotype (%)", "setting": "[2]; [3]", "value": 2, "unit": "%"},
      {"measurement": "Population Mitotic Cells (%)", "setting": "[2]; [3]", "value": "23% and 0%"},
      {"measurement": "Population Normal (%)", "setting": "[2]; [3]", "value": "96% and 99%"},
      {"measurement": "Population Pyknosed Nuclei (%)", "setting": "[2]; [3]", "value": "10% and 5%"},
      {"measurement": "Population Tubulin-Different-Phenotype (%)", "setting": "[2]; [3]", "value": "1% and 5%"},
      {"measurement": "Total Cell Count", "setting": "[2]; [3]", "value": "285 and 152"},
      {"measurement": "Population Apoptotic (%)", "setting": "[2]; [4]", "value": "85% and 100%"},
      {"measurement": "Population Fragmented Nuclei (%)", "setting": "[2]; [4]", "value": "19% and 17%"},
      {"measurement": "Population Healthy Nuclei (%)", "setting": "[2]; [4]", "value": "74% and 79%"},
      {"measurement": "Population Hoechst High Intensity Objects (%)", "setting": "[2]; [4]", "value": "2% and 4%"},
      {"measurement": "Population Membrane Permeable-Phenotype (%)", "setting": "[2]; [4]", "value": "3% and 7%"},
      {"measurement": "Population Mitochondria Different-Phenotype (%)", "setting": "[2]; [4]", "value": "1% and 3%"},
      {"measurement": "Population Mitotic Cells (%)", "setting": "[2]; [4]", "value": "15% and 0%"},
      {"measurement": "Population Normal (%)", "setting": "[2]; [4]", "value": "97% and 95%"},
      {"measurement": "Population Pyknosed Nuclei (%)", "setting": "[2]; [4]", "value": "5% and 2%"},
      {"measurement": "Population Tubulin-Different-Phenotype (%)", "setting": "[2]; [4]", "value": "2% and 5%"},
      {"measurement": "Total Cell Count", "setting": "[2]; [4]", "value": "344 and 167"},
      {"measurement": "Population Apoptotic (%)", "setting": "[2]; [5]", "value": "91% and 100%"},
      {"measurement": "Population Fragmented Nuclei (%)", "setting": "[2]; [5]", "value": "19% and 18%"},
      {"measurement": "Population Healthy Nuclei (%)", "setting": "[2]; [5]", "value": "71% and 74%"},
      {"measurement": "Population Hoechst High Intensity Objects (%)", "setting": "[2]; [5]", "value": 2, "unit": "%"},
      {"measurement": "Population Membrane Permeable-Phenotype (%)", "setting": "[2]; [5]", "value": "5% and 8%"},
      {"measurement": "Population Mitochondria Different-Phenotype (%)", "setting": "[2]; [5]", "value": "1% and 4%"},
      {"measurement": "Population Mitotic Cells (%)", "setting": "[2]; [5]", "value": "8% and 0%"},
      {"measurement": "Population Normal (%)", "setting": "[2]; [5]", "value": 97, "unit": "%"},
      {"measurement": "Population Pyknosed Nuclei (%)", "setting": "[2]; [5]", "value": "9% and 6%"},
      {"measurement": "Population Tubulin-Different-Phenotype (%)", "setting": "[2]; [5]", "value": "2% and 3%"},
      {"measurement": "Total Cell Count", "setting": "[2]; [5]", "value": "385 and 236"}
    ]}
  ]
}
